Assay results from ChEMBL document CHEMBL1158382 (Eur J Med Chem, 2009).

Experiments:
Mus musculus = experiment: Analgesic activity in Albino mouse assessed as inhibition of acetic acid-induced writhing at 300 umol/kg, po administered 1 hr before acetic acid challenge and measured 10 mins after acetic acid challenge; assay type: functional
In short: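 Mice of both sexes (18–23 g) dosed orally as a suspension in 5% Arabic gum in saline; vehicle controls got an equal volume. Acetic acid 0.6% (0.1 mL/10 g) given i.p. 1 h later. Constrictions per animal counted for 20 min, starting 10 min after the injection. Value is % inhibition of constrictions versus vehicle group, mean ± SEM, N = 8–10.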

Rattus norvegicus [1] = experiment: Gastrointestinal toxicity in Albino rat assessed ulcer index at 300 umol/kg, po; conditions: in vivo
Rattus norvegicus [2] = experiment: Antiinflammatory activity in Albino rat assessed as inhibition of carrageenan-induced paw edema at 300 umol/kg, po administered 1 hr before carrageenan challenge and measured 3 hrs after carrageenan challenge
[3] = Ratio of IC50 for COX1 to IC50 for COX2

SMILES: CCCCNC(=O)CC1=C(C)/C(=C/c2ccc(S(C)(=O)=O)cc2)c2ccc(F)cc21
- inhibition in vivo at 300 µmol/kg (Mus musculus): 35%
- UI (Rattus norvegicus [1]): 2
- inhibition in vivo at 300 µmol/kg (Rattus norvegicus [2]): 7%

SMILES: CC1=C(CC(=O)O)c2cc(F)ccc2/C1=C\c1ccc([S+](C)[O-])cc1 (configuration not stated)
- inhibition in vivo at 300 µmol/kg (Mus musculus): 49%
- inhibition in vivo at 300 µmol/kg (Rattus norvegicus [2]): 67%

SMILES: Cc1ccc(Cl)c(Nc2ccccc2C(=O)NCCCCl)c1Cl
- Ratio IC50 [3]: 40

SMILES: CCCNC(=O)CC1=C(C)/C(=C/c2ccc(S(C)(=O)=O)cc2)c2ccc(F)cc21
- inhibition in vivo at 300 µmol/kg (Mus musculus): 39%
- UI (Rattus norvegicus [1]): 1.4
- inhibition in vivo at 300 µmol/kg (Rattus norvegicus [2]): 20%

SMILES: Cc1ccc(Cl)c(Nc2ccccc2C(=O)NCCOc2ccccc2)c1Cl
- Ratio IC50 [3]: 440

SMILES: COC(=O)CC1=C(C)/C(=C/c2ccc(S(C)(=O)=O)cc2)c2ccc(F)cc21
- inhibition in vivo at 300 µmol/kg (Mus musculus): 21%
- UI (Rattus norvegicus [1]): 0
- inhibition in vivo at 300 µmol/kg (Rattus norvegicus [2]): 15%

SMILES: CC1=C(CC(=O)N2CCOCC2)c2cc(F)ccc2/C1=C\c1ccc(S(C)(=O)=O)cc1
- inhibition in vivo at 300 µmol/kg (Mus musculus): 22%
- UI (Rattus norvegicus [1]): 0
- inhibition in vivo at 300 µmol/kg (Rattus norvegicus [2]): 4%

SMILES: CC1=C(CC(=O)N2CCSCC2)c2cc(F)ccc2/C1=C\c1ccc(S(C)(=O)=O)cc1
- inhibition in vivo at 300 µmol/kg (Mus musculus): 48%
- UI (Rattus norvegicus [1]): 4
- inhibition in vivo at 300 µmol/kg (Rattus norvegicus [2]): 11%

SMILES: CC1=C(CC(=O)O)c2cc(F)ccc2/C1=C\c1ccc(S(C)(=O)=O)cc1 [EXISULIND]
- inhibition in vivo at 300 µmol/kg (Mus musculus): 34%
- inhibition in vivo at 300 µmol/kg (Rattus norvegicus [2]): 48%

SMILES: Cc1ccc(Cl)c(Nc2ccccc2C(=O)O)c1Cl
- Ratio IC50 [3]: 0.72

SMILES: COc1ccc2c(c1)c(CC(=O)Nc1cccnc1)c(C)n2C(=O)c1ccc(Cl)cc1
- Ratio IC50 [3]: 1300

SMILES: CNC(=O)CC1=C(C)/C(=C/c2ccc(S(C)(=O)=O)cc2)c2ccc(F)cc21
- inhibition in vivo at 300 µmol/kg (Mus musculus): 43%
- UI (Rattus norvegicus [1]): 0
- inhibition in vivo at 300 µmol/kg (Rattus norvegicus [2]): 35%

SMILES: CCN(CC)C(=O)CC1=C(C)/C(=C/c2ccc(S(C)(=O)=O)cc2)c2ccc(F)cc21
- inhibition in vivo at 300 µmol/kg (Mus musculus): 14%
- UI (Rattus norvegicus [1]): 1
- inhibition in vivo at 300 µmol/kg (Rattus norvegicus [2]): 27%

SMILES: Cc1ccc(Cl)c(Nc2ccccc2C(=O)NOCc2ccc([N+](=O)[O-])cc2)c1Cl
- Ratio IC50 [3]: 273

SMILES: CC1=C(CC(=O)Nc2ccccc2)c2cc(F)ccc2/C1=C\c1ccc(S(C)(=O)=O)cc1
- inhibition in vivo at 300 µmol/kg (Mus musculus): 19%
- UI (Rattus norvegicus [1]): 0
- inhibition in vivo at 300 µmol/kg (Rattus norvegicus [2]): 12%

SMILES: Cc1ccc(-c2cc(C(F)(F)F)nn2-c2ccc(S(N)(=O)=O)cc2)cc1 [CELECOXIB]
- inhibition in vivo at 300 µmol/kg (Mus musculus): 56%
- inhibition in vivo at 300 µmol/kg (Rattus norvegicus [2]): 35%

SMILES: CCNC(=O)CC1=C(C)/C(=C/c2ccc(S(C)(=O)=O)cc2)c2ccc(F)cc21
- inhibition in vivo at 300 µmol/kg (Mus musculus): 59%
- UI (Rattus norvegicus [1]): 0
- inhibition in vivo at 300 µmol/kg (Rattus norvegicus [2]): 27%

SMILES: CC1=C(CC(=O)N2CCCCC2)c2cc(F)ccc2/C1=C\c1ccc(S(C)(=O)=O)cc1
- inhibition in vivo at 300 µmol/kg (Mus musculus): 36%
- UI (Rattus norvegicus [1]): 0
- inhibition in vivo at 300 µmol/kg (Rattus norvegicus [2]): 19%

SMILES: CNC(=O)CC1=C(C)/C(=C/c2ccc([S+](C)[O-])cc2)c2ccc(F)cc21 (configuration not stated)
- inhibition in vivo at 300 µmol/kg (Mus musculus): 6%
